Results on 1 molecule are retold here after ChEMBL document CHEMBL1150418, “Discovery of potent furan piperazine sodium channel blockers for treatment of neuropathic pain” (Bioorg Med Chem, 2008).

The target of data set [1] is Sodium channel protein type 10 subunit alpha (Rattus norvegicus) (UniProt Q62968). Briefly: Blockade of Nav1.8 channel in rat dorsal root ganglion neurons assessed as inhibition of TTX-R current at 0.1 uM by whole cell patch clamp technique. The data set is classed as tissue-based. In a few lines: (§1)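 Whole-cell voltage clamp of TTX-resistant currents in dissociated rat DRG neurons. Pipette (mM): CsF 135, NaCl 5, CsCl 10, EGTA 5, HEPES 10, pH 7.2. Bath (mM): NaCl 22, choline Cl 110, CaCl2 1.8, MgCl2 0.8, HEPES 10, glucose 5, pH 7.4. Inactivated-state protocol with pre-pulse at V1/2 (−40 mV). Mean ± SEM of two to six determinations.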
Chain of Sodium channel protein type 10 subunit alpha (Rattus norvegicus) (Q62968 whole entry, looked up): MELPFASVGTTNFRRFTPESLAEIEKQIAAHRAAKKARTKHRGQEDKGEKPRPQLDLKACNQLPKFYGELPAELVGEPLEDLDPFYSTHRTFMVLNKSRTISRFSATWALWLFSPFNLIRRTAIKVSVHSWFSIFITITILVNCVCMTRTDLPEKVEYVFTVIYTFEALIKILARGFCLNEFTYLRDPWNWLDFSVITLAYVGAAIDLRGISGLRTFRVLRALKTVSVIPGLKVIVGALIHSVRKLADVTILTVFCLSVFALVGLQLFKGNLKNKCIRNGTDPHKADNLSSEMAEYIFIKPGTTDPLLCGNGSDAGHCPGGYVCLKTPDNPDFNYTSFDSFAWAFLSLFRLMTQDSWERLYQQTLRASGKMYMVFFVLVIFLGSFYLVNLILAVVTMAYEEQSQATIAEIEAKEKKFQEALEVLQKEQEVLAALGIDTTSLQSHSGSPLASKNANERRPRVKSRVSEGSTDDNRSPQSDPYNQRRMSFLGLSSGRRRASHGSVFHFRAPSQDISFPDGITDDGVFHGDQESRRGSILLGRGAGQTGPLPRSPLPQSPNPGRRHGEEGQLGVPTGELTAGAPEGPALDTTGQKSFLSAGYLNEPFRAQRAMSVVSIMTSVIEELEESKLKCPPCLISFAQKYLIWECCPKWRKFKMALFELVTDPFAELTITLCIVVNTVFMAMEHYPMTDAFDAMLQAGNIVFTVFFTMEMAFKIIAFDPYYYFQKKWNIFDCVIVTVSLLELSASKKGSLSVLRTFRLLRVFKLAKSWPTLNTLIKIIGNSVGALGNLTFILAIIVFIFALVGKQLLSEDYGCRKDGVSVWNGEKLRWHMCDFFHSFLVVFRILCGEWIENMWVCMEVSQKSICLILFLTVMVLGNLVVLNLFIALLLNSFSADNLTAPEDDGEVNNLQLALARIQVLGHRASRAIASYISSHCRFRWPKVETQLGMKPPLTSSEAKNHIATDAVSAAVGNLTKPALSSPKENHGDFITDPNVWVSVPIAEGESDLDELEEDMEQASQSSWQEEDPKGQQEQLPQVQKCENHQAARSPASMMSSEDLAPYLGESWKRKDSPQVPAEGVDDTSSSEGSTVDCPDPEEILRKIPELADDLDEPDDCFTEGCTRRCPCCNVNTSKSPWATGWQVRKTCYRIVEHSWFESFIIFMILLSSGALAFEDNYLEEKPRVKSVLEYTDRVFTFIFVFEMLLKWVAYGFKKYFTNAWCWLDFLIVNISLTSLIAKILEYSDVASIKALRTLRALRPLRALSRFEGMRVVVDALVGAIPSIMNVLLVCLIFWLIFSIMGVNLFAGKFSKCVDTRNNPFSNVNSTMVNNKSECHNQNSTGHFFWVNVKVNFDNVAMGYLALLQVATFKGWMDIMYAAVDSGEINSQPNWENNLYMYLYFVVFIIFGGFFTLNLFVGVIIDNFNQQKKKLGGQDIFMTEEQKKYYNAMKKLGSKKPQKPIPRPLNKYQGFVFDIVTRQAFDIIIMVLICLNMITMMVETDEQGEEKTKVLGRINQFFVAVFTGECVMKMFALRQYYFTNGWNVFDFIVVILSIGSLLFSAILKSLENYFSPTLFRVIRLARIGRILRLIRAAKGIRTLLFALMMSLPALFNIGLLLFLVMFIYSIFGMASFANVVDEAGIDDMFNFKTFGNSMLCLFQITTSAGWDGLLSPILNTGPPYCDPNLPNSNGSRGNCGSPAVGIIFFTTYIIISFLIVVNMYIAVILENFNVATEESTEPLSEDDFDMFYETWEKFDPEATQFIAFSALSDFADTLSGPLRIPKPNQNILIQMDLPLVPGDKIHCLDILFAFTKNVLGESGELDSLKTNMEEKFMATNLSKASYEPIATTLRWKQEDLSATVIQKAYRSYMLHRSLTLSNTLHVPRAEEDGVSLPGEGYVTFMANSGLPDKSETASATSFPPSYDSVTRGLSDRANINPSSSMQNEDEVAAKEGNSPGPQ
A general note: In patch-clamp work, channel activity is measured electrically.

The target is the same in data set [2]. Briefly: Blockade of Nav1.8 channel in rat dorsal root ganglion neurons assessed as inhibition of TTX-R current at 0.03 uM by whole cell patch clamp technique. Format: tissue-based. The gist of the method:
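Dissociated rat DRG neurons; TTx-r currents recorded by whole-cell voltage clamp. Holding pre-pulse was set at the steady-state inactivation midpoint (V1/2 = −40 mV), giving an inactivated-state protocol. Pipette solution (mM): CsF 135, NaCl 5, CsCl 10, EGTA 5, HEPES 10, pH 7.2. Bath solution (mM): NaCl 22, choline Cl 110, CaCl2 1.8, MgCl2 0.8, HEPES 10, glucose 5, pH 7.4. Percent inhibition is the mean of 2–6 determinations ± SEM.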

The target of data set [3] is T1, Sodium channel protein type 10 subunit alpha (Homo sapiens, UniProt Q9Y5Y9). Nature of the data set: Inhibition of human recombinant Nav1.8 channel expressed in HEK293 cells at 0.1 uM by whole cell voltage clamp technique. The data set is classed as cell-based. The gist of the method: (§2)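 HEK293 cells stably expressing recombinant human sodium channels, grown in high-glucose DMEM, 10% FBS, 2 mM sodium pyruvate, G418. Whole-cell voltage clamp; pipettes 0.8–2.5 MΩ; internal (mM) 135 CsF, 10 CsCl, 5 EGTA, 5 NaCl, 10 HEPES, pH 7.3 with CsOH. Holding pre-pulse set at midpoint of steady-state inactivation for each subtype.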
Target sequence in this assay (Q9Y5Y9 whole entry, looked up): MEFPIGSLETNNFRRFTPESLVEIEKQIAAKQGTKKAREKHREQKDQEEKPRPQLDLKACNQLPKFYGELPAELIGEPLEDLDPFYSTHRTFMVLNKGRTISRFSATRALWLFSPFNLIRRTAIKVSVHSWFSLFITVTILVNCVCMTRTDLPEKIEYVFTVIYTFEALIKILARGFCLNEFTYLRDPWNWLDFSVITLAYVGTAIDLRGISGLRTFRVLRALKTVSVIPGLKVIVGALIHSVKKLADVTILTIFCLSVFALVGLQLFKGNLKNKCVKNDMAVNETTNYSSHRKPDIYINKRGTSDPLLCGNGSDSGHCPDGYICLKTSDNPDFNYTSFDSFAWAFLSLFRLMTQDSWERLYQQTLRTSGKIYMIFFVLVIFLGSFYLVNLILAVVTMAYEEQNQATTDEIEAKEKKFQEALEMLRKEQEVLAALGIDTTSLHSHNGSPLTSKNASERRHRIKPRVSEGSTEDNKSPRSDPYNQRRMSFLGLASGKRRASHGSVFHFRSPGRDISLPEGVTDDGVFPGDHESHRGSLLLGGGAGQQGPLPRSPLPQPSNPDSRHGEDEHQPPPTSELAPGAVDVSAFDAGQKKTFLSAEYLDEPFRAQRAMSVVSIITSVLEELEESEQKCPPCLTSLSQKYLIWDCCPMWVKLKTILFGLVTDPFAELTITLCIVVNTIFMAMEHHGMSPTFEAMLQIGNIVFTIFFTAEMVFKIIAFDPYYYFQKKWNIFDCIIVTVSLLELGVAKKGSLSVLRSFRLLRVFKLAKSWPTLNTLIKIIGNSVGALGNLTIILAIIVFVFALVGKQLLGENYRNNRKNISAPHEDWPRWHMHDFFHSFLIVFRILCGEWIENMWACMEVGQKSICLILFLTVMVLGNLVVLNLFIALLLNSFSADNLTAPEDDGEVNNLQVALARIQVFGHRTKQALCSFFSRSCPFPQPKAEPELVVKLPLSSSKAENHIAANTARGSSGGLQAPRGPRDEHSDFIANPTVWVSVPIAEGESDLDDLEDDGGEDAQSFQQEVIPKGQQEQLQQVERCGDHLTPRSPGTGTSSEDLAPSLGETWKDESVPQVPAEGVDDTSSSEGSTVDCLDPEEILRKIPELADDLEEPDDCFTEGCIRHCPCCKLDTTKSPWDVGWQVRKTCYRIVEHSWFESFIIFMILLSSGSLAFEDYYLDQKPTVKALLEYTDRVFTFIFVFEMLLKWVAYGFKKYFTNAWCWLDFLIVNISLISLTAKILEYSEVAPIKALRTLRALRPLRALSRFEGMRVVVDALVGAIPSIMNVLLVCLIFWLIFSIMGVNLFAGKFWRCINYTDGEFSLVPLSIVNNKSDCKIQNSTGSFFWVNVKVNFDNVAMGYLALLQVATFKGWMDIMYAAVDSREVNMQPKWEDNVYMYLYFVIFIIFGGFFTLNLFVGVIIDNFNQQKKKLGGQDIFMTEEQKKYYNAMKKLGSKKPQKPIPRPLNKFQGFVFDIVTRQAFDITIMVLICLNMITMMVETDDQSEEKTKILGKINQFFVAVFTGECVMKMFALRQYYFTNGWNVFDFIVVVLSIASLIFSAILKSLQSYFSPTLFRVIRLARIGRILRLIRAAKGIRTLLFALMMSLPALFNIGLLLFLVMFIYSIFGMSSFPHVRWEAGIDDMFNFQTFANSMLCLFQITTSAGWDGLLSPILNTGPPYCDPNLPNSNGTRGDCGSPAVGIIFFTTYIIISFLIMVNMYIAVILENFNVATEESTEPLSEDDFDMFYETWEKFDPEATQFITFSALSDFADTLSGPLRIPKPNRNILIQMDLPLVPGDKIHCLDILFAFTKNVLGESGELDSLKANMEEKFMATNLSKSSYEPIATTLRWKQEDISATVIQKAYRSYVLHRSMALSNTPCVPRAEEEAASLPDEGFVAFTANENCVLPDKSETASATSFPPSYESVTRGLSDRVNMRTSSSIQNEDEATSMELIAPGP

Data set [4] has as its target T1, Sodium channel protein type 10 subunit alpha. Nature of the data set: Inhibition of human recombinant Nav1.8 channel expressed in HEK293 cells at 0.03 uM by whole cell voltage clamp technique. The data set is classed as cell-based. The gist of the method:
as §2
Target sequence in this assay (Q9Y5Y9 whole entry, looked up): as above

For data set [5], the target named is Sodium channel protein type 10 subunit alpha (Rattus norvegicus, UniProt Q62968). Nature of the data set: Blockade of Nav1.8 channel in rat dorsal root ganglion neurons assessed as inhibition of TTX-R current by whole cell patch clamp technique. The data set is classed as tissue-based. The gist of the method:
as §1

Data set [6] deals with T1, Sodium channel protein type 10 subunit alpha. Nature of the data set: Inhibition of human recombinant Nav1.8 channel expressed in HEK293 cells by whole cell voltage clamp technique. Format: cell-based. In a few lines:
as §2
Target sequence in this assay (Q9Y5Y9 whole entry): as the sequence (Q9Y5Y9 whole entry, looked up) above

The target in data set [7] is Sodium channel protein type 5 subunit alpha (Homo sapiens, UniProt Q14524). Nature of the data set: Inhibition of human recombinant Nav1.5 channel expressed in HEK293 cells by whole cell voltage clamp technique. Format: cell-based. The gist of the method:
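HEK293 cells stably expressing recombinant human sodium channels, grown in high-glucose DMEM, 10% FBS, 2 mM sodium pyruvate, G418. Holding pre-pulse set at midpoint of steady-state inactivation for each subtype.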

For data set [8], the system named is Rattus norvegicus. Briefly: Analgesic activity in po dosed Sprague-Dawley rat assessed as attenuation of mechanical allodynia in chung model of neuropathic pain. Format: functional.
In data set [9] the test system is Rattus norvegicus. Briefly: Analgesic activity in po dosed Sprague-Dawley rat by edge test. The data set is classed as functional. The gist of the method: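 Balance test: rats placed on 0.5-cm-thick edges of a 40 × 40 × 36 cm plexiglass box, must pull up onto the edge and avoid falling; cut-off 2 min. Groups of at least six rats.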
For data set [10], the system named is Rattus norvegicus. Nature of the data set: Cardiovascular effect in iv dosed Sprague-Dawley rat assessed as decrease in mean arterial blood pressure. The arrangement: scale not given: the % may be the effect or the level left. The data set is classed as functional, Artery. In a few lines:
(§3)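 Anesthetized rats: after a 30-min control period, blocker or vehicle (PEG-400) infused intravenously as five successive 30-min infusions at 1×, 3×, 10×, 30× and 100× of calculated therapeutic dose; blood sample and hematocrit taken after infusion; mean arterial pressure and heart rate monitored.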

The subject of data set [11] is Rattus norvegicus. Nature of the data set: Cardiovascular effect in iv dosed Sprague-Dawley rat assessed as decrease in heart rate. The data set is classed as functional. More on the design: scale not given: the % may be the effect or the level left. In a few lines: as §3
Data set [12] can be described thus: Ratio of drug level in brain to plasma in Sprague-Dawley rat. Format: ADME. The note with it: Sprague-Dawley, brain and plasma.
A short description of data set [13]: Plasma clearance in Sprague-Dawley rat at 10 mg/kg. Format: ADME, organism-based. The arrangement: dose 10 mg/kg. In a few lines:
(§4)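 Rat pharmacokinetics after administration at 10 mg/kg in 10% DMSO/PEG400.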

Data set [14] can be described thus: Cmax in Sprague-Dawley rat at 10 mg/kg, po. Format: ADME, organism-based. More on the design: dose 10 mg/kg, route oral. Conditions: in vivo. The gist of the method: as §4
Data set [15] can be described thus: Volume of distribution at steady state in Sprague-Dawley rat at 10 mg/kg. Format: ADME, organism-based. More on the design: dose 10 mg/kg. Conditions: in vivo, read-out: Vdss. The gist of the method:
as §4

A short description of data set [16]: Oral bioavailability in Sprague-Dawley rat at 10 mg/kg. The data set is classed as ADME, organism-based. The note with it: in vivo. The gist of the method: as §4
For data set [17], the system named is Rattus norvegicus. Nature of the data set: Analgesic activity in po dosed Sprague-Dawley rat by rotarod test. Format: functional. In a few lines: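 Accelerating rotorod: after 30-min acclimation, rats placed on 9-cm rod ramping 0–20 rpm over 60 s; latency to fall recorded, maximum 60 s; three training sessions per rat. Groups of at least six rats; mean ± SEM.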

Data set [18] concerns Rattus norvegicus. Briefly: Effect on locomotor activity in Sprague-Dawley rat at 230 umol/kg. The data set is classed as functional. In a few lines:
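Open-field locomotor activity recorded with photobeam activity monitors during the light cycle; groups of at least six rats, mean ± SEM.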

Chain of Sodium channel protein type 10 subunit alpha (Rattus norvegicus, UniProt Q62968) (Q62968 whole entry): as the sequence (Q62968 whole entry, looked up) above

For `CC(C)(C)c1ccc(-c2ccc(C(=O)N3CCN(C4CCCCC4)CC3)o2)cc1`, the inhibition in data set [1] came out at 58%; in data set [2] it was 20%; in data set [3], 81%; in data set [4], 57%. For the same molecule, the figures for the IC50 in data set [5], in data set [6] and in data set [7] were 90 nM, 30 nM and 100 nM, respectively. In addition, the ED50 with Rattus norvegicus [8] is 4.7 µmol/kg; in the data set on Rattus norvegicus [9] it was above 300 µmol/kg; with Rattus norvegicus [17], above 300 µmol/kg. The Activity was 11% in the data set with Rattus norvegicus [10], 27% in the data set with Rattus norvegicus [11] and 38% in the data set with Rattus norvegicus [18]. Further, the Kp in [12] is 8. The same molecule gave a clearance in [13] of 127 mL/min/kg. The molecule also showed a Cmax in [14] of 570 ng/mL. The Vd in [15] was determined as 13.4 L/kg. The molecule also gave a bioavailability in [16] of 7%.

The inhibition is the change of the read-out against control, counted positive when it falls. In general, IC50 refers to the concentration needed to halve the response being measured. A word on the ED50: it is the dose that gives a 50% effect, or the effect in half of the subjects. As usually defined, the Kp is tissue or fluid exposure divided by exposure in the circulation. By clearance is commonly meant a measure of how efficiently the substance is removed, as volume per time. In general, Cmax refers to the highest concentration seen after dosing. Broadly, the bioavailability is dose-corrected exposure relative to a reference, in per cent.
